Bioassay records deposited in PubChem by Broad Institute.
Shown are actives, neighbours in structure and some others; about 4.3% of the full set was active somewhere.
DYRK1A inh – rat Dyrk1A kinase inhibitors, primary screen, biochemical, single point, plate reader; Dual specificity tyrosine-phosphorylation-regulated kinase 1A (Rattus norvegicus), Q63470; ADP-Glo luminescence, NFATc1 peptide; inhibition, % at 12.5 µM; 310,000 compounds, 0.43% hits; in the data active = inhibition above about 50%
CAL PDZ FP-1 – untagged CAL PDZ binding inhibitors, primary screen, biochemical, fluorescence polarization, HTS; Golgi-associated PDZ and coiled-coil motif-containing protein (Homo sapiens), Q9HD26; purified CAL PDZ, TMR-peptide fluorescence polarization, 1 h; inhibition, % at 24.9 µM; 300,000 compounds, 0.92% hits;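 active = mean inhibition of at least 30% with at least half of replicates also reaching 30%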
CAL PDZ FP-2 – CAL PDZ peptide-binding inhibitors, primary screen, biochemical, fluorescence polarization, Cer-tagged CAL PDZ, HTS; 330,000 compounds, 0.02% hits; AID 504414, 2011; purified CAL PDZ, TMR-peptide fluorescence polarization, 1 h; inhibition, % at 20 µM;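 active = highest replicate inhibition of at least 40%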
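Assay system – tagged CAL PDZ protein CerCALP, purified · Timing – 1 h at RT · Compound – single point, 20 µM · Measured by – fluorescence polarization from S- and P-plane intensities, G-factor corrected · Evaluation – inhibition from polarization loss · Probe or stimulus – TMR reporter peptide T*-PRC34 · Buffer or medium – pH 7.4 phosphate-saline buffer, reducing agent, detergent, IgG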
ALR inh – inhibitors of human ALR sulfhydryl oxidase, primary screen, biochemical, H2O2 detection, HRP-luminol luminescence, single point; FAD-linked sulfhydryl oxidase ALR (Homo sapiens), P55789; purified ALR, DTT oxidation; inhibition, % (no concentration beside the values); 290,000 compounds, 3.8% hits; AID 485317, 2010;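 active = mean replicate inhibition above about 79%, with every replicate also reaching it, limit read from the data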
Target sequence (P55789 whole entry, looked up): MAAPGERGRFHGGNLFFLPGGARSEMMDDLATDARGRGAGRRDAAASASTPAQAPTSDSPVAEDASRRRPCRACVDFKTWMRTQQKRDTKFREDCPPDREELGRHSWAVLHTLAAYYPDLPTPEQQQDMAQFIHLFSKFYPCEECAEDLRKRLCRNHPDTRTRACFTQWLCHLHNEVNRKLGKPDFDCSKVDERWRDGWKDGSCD
Rtt109 HAT inh – inhibitors of C. albicans Rtt109/Vps75 HAT, primary screen, biochemical, ThioGlo CoA-SH fluorescence, plate reader; Histone acetyltransferase RTT109 (Candida albicans (strain SC5314 / ATCC MYA-2876)), …; purified Rtt109/Vps75, 4 h; inhibition, % at 34.9 µM; 330,000 compounds, 0.16% hits; AID 540336, 2011;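 active = inhibition of at least 50% in every replicate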
Target sequence (Q5AAJ8 whole entry, looked up): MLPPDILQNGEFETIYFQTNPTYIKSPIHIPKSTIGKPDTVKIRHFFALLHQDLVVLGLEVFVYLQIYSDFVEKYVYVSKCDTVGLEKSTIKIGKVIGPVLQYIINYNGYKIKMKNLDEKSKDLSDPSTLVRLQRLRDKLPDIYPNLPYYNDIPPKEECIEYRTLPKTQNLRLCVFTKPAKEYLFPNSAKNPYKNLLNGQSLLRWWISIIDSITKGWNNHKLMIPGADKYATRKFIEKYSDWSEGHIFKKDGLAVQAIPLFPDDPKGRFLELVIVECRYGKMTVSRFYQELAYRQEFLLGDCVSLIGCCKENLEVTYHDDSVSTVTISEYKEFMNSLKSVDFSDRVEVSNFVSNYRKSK
Of the large screens only hits and unclear results are named; the others gave an inactive call.

CCN(CCO)c1ncnc2onc(-c3ccc(F)cc3)c12	none
Nc1c2c(nc3ccccc13)CSCC2	CAL PDZ FP-1 50
CC1=C(C)CS(=O)N(S(=O)(=O)c2ccccc2)C1 (stereo not drawn)	ALR inh 98.8
O=C(NCC1CCCO1)c1ccc(CSCc2cccc(F)c2)o1 (stereo not drawn)	none
COc1cccc(N2CC(=O)N(c3cccc(OC)c3)CC2=O)c1	none (no result: Rtt109 HAT inh)
CC(C)[C@H](NC(=O)OCc1ccccc1)C(=O)N[C@@H](Cc1c[nH]c2ccccc12)C(=O)O	none (no result: ALR inh)
Cc1cc(C)c(C)c(S(=O)(=O)N2C(=S)NC(=O)C2CC(C)C)c1C (stereo not drawn)	none (no result: ALR inh)
N#Cc1nc(-c2ccccc2F)oc1NCCN1CCOCC1	ALR inh 96
CCn1nc(NS(=O)(=O)c2ccccc2[N+](=O)[O-])c2cc3cccc(C)c3nc21	ALR inh 91.5 (no result: CAL PDZ FP-1)
COc1ccc(-n2c(-c3ccc(Cl)cc3)c[nH]c2=S)cc1	none (no result: CAL PDZ FP-2)
CCOC(=O)c1ccc(NC(=O)CC2OCCN(CC)C2=O)cc1 (stereo not drawn)	ALR inh 86
CCOC(=O)c1c(NC(=O)COC(=O)CCS(=O)(=O)c2ccc(C)cc2)sc(C)c1C	ALR inh 94
O=C(Nc1cc(Cl)ccc1N1CCOCC1)c1ccncc1	none (no result: DYRK1A inh, ALR inh)
CSc1ncc(-c2ccc(Cl)cc2)[nH]1	ALR inh 97.9
Cc1[nH]nc(N)c1N=Nc1ccc(Br)cc1	none (no result: DYRK1A inh, CAL PDZ FP-1, CAL PDZ FP-2, Rtt109 HAT inh)
CCOc1ccccc1N=c1oc2cc(O)ccc2cc1C(=O)NCC1CCCO1 (stereo not drawn)	ALR inh 98 (no result: CAL PDZ FP-1)
Cc1ccn2c(NC3CCCC3)c(-c3ccncc3)nc2c1	ALR inh 98
COc1ccc(N2CCN(C(=O)Cc3ccc(Br)cc3)CC2)cc1	none
O=C(NC(=S)Nc1cccc2cc(O)ccc12)c1ccco1	ALR inh 94
COc1cccc(C2Nc3ccccc3C(=O)N2O)c1O (stereo not drawn)	ALR inh 87.2 (no result: CAL PDZ FP-2)
Cc1onc(-c2c(Cl)cccc2Cl)c1C(=O)c1c[nH]c(C(=O)NCC2CCCO2)c1 (stereo not drawn)	none (no result: ALR inh)
CC1CCN(c2ccc(-c3ccc(NC(=O)C(F)(F)F)cc3)nn2)CC1	none
CC(Nc1n[nH]c(=O)[nH]c1=O)C(=O)N/N=C/c1ccccc1 (stereo not drawn)	none (no result: CAL PDZ FP-1)
CCOc1ccc(-c2nnn(CC#N)n2)cc1OC	none
C#CCNc1cc(-c2ccccc2)nc2ncnn12	none (no result: DYRK1A inh)
CCOC(=O)CSc1nnc(NCC(=O)OC)c(=O)[nH]1	ALR inh 100.1 (no result: CAL PDZ FP-1)
CCN(CCn1cccn1)C(=O)c1ccc(OC2CCN(C(=O)COC)CC2)cc1	none
O=C(O)CCC(=O)Nc1ccc2c(c1)Cc1cc(NC(=O)CCC(=O)O)ccc1-2	ALR inh 99.4
COc1ccc(S(=O)(=O)N2CCCCCC2)cc1NC(=O)CCCOc1ccccc1	none (no result: DYRK1A inh, CAL PDZ FP-1)
COc1ccc(N/C=C(/C(C)=O)c2ccccc2)cc1	ALR inh 84.0 (no result: CAL PDZ FP-1)
COc1ccc(NC2CCCN(C(=O)c3ccc(OC)cc3OC)C2)cc1 (stereo not drawn)	ALR inh 99
CCCc1cc(=O)[nH]c(SCc2cccnc2)n1	ALR inh 97.2 (no result: CAL PDZ FP-2)
CN(CCC1CCOCC1)C(=O)CC1C(=O)NCCN1Cc1ccoc1 (stereo not drawn)	none
O=C(c1cc2ccccc2oc1=O)N(Cc1ccccc1)CC1CCCO1 (stereo not drawn)	none
CCOC(=O)CCc1c(C)c2ccc(O)cc2oc1=O	ALR inh 80.9
COc1ncnc2c1N[C@@](C)(O)c1c(F)c(F)c(F)c(F)c1S2	CAL PDZ FP-1 46
C/C(CC(=O)Nc1ccc(Br)cc1)=N\NC(=O)Cc1csc(N)n1	none (no result: ALR inh)
CCn1c(N)nc2c1c(=O)n(C)c(=O)n2C	none (no result: CAL PDZ FP-1)
O=C(CN1C(=O)c2ccccc2C1=O)N1CCN(C2c3ccccc3-c3ccccc32)CC1	none (no result: ALR inh)
COC(CNC(=O)CSCc1nc(-c2ccc(SC)cc2)oc1C)OC	ALR inh 99 (no result: Rtt109 HAT inh)
COCC(=O)N1CCC(Oc2ccc(C(=O)NCc3cnc(C)cn3)cc2)CC1	CAL PDZ FP-1 56.9
COc1ccc(NC(=O)c2cc(-c3ccccc3)nc3c2cnn3C(C)C)c(OC)c1	none (no result: DYRK1A inh)
Cc1ccc(-n2ccnc(SCC(=O)NC3CCCC3)c2=O)cc1Cl	none (no result: ALR inh)
CCc1ccc(-c2nc(CSCC(=O)NCc3ccco3)c(C)o2)cc1	none (no result: ALR inh)
Cc1c(NC(=O)/C(C#N)=C/c2ccc(-c3ccc(Cl)c(Cl)c3)o2)c(=O)n(-c2ccccc2)n1C	none (no result: ALR inh)
CC1CCCN(CC(O)CN2CCN(CC(O)CN3CCCC(C)C3)C(C)C2)C1 (stereo not drawn)	none (no result: ALR inh)
O=C(NC(=S)Nc1ccc(O)cc1)C1CCCC1	none (no result: ALR inh)
C/C(=N\O)C1CC(CC(=O)O)C1(C)C (stereo not drawn)	CAL PDZ FP-1 42.8
O=C(NNC(=O)c1ccccc1O)c1ccc(Cl)c(S(=O)(=O)N2CCCCC2)c1	ALR inh 97.3
CCOC(=O)N1CCC(NC(=O)CC2C(=O)NCCN2Cc2ccccc2F)CC1 (stereo not drawn)	none
CC(C)c1ccc(NC(=O)C2CCCCC2C(=O)O)cc1 (stereo not drawn)	none (no result: CAL PDZ FP-1)
COc1ccc(OC)c(/C=N/Nc2nncn2/N=C/c2cc(OC)ccc2OC)c1	none
COc1ccc(C2CC(c3ccc4ccccc4c3OC(C)=O)=NN2C(=O)/C=C/c2ccccc2)cc1 (stereo not drawn)	none
CC(=O)C1=C(c2cccc([N+](=O)[O-])c2)N(C(C)=O)n2c(C)nnc2S1	ALR inh 97.7
CC(C)CN(C(=O)COC(=O)COc1ccc2c(c1)CCC2)c1c(N)n(Cc2ccccc2)c(=O)[nH]c1=O	none
CC(=O)c1ccc(-n2nnnc2SCC(=O)Nc2cccc(NC(=O)c3ccco3)c2)cc1	ALR inh 99
Cc1ccc(Nc2c(-c3ccccn3)nc3cc(C)ccn23)cc1	ALR inh 98 (no result: Rtt109 HAT inh)
Cn1c(=O)c2c(nc(CN3CCN(c4ccccc4)CC3)n2Cc2ccccc2Cl)n(C)c1=O	none (no result: ALR inh)
Cn1ncc2c(Nc3ccc(Cl)c(Cl)c3)ncnc21	none (no result: ALR inh)
CCOC(=O)C1CCN(C(=O)Cc2cccs2)CC1	none
O=C(CC(=O)c1ccccc1)Nc1ccc(Cl)cc1	none
CC(NC(=O)CCc1nnc(C2(c3ccc(Cl)cc3)CCC2)o1)C1CC1 (stereo not drawn)	none
CC1CCc2c(sc(NC(=O)CSc3ncn[nH]3)c2C#N)C1 (stereo not drawn)	none
Cc1ccc(-n2nc(-c3ccc(N)cc3)cc2N)cc1	ALR inh 98.4
CC(C)(C)OC(=O)C[C@H]1C/C=C\C[C@H](CC(=O)N[C@H](CO)Cc2ccccc2)C(=O)N[C@H](Cc2ccccc2)COC1=O	none
COc1ccc(-c2cnn(-c3ccccc3)c2N)cc1OC	ALR inh 90
Nc1cc(-c2ccccc2)ccc1O	ALR inh 98.8
CCOC(=O)c1nnn(-c2nonc2N)c1CSc1nnc(N)s1	none
C/C(=N\Nc1nc2ccccc2[nH]1)c1ccc(Cl)s1	ALR inh 99
COc1ccc([C@H]2CC(=O)c3c(O)cc(O)cc3O2)cc1O	none (no result: DYRK1A inh)
Oc1ccc(-c2ccccc2)cc1CN1CCCCCC1	none (no result: CAL PDZ FP-2)
